# Test results as given in ChEMBL document CHEMBL5149984, “Discovery of HN37 as a Potent and Chemically Stable Antiepileptic Drug Candidate” (J Med Chem, 2021).
# Columns and labels:
# [1] = Neurotoxicity in Kunming mouse assessed as motor impairment rate at 250 mg/kg, po after 1 hr by rotarod test; assay type: toxicity, organism-based; conditions: in vivo
# Outline: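 Male KM mice dosed intragastrically with compound freshly suspended in 0.5% CMC-Na. Rotarod performance scored 1 h after dosing as the fraction of animals showing motor impairment. Fisher's exact test versus vehicle; TD50 from nonlinear dose−response fit.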
# [2] = target: T1, Potassium voltage-gated channel subfamily KQT member 4 (Homo sapiens) (UniProt P56696); assay: Agonist activity at human KCNQ4 channel expressed in CHO cells assessed as shift of half voltage of maximal activation at 10 uM by patch clamp method; assay type: cell-based; conditions: filed as agonist
# T1 sequence (whole entry): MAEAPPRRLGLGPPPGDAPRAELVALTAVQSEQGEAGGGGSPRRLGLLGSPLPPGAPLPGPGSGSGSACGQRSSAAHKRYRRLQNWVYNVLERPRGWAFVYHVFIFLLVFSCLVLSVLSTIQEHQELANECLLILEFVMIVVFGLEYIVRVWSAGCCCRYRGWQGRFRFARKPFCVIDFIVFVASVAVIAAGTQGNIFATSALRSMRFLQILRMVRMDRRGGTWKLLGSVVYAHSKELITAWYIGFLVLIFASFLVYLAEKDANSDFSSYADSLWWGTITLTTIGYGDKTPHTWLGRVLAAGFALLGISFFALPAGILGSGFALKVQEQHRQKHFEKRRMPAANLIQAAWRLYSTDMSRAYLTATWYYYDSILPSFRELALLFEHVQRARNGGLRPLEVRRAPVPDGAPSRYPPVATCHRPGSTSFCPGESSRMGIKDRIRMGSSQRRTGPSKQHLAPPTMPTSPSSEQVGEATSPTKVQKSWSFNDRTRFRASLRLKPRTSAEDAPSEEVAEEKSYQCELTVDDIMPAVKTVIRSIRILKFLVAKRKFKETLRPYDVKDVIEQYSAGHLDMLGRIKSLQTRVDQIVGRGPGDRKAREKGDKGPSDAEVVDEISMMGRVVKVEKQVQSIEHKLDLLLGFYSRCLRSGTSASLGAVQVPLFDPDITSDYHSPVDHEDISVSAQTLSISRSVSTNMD
# Outline: (§1)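 Whole-cell patch clamp at room temperature on CHO cells (DMEM/F12, 10% FBS) transiently co-transfected with EGFP and hKCNQ1, rKCNQ2, rKCNQ3 A278T, hKCNQ4 or hKCNQ5; KCNQ2/3 at 1:1 cDNA ratio. Pipette solution 145 mM KCl, 5 mM MgATP, pH 7.3; bath 140 mM NaCl, 5 mM KCl, pH 7.4, under perfusion. V1/2 from Boltzmann fits; I/I0 is current amplitude with versus without compound; n = 4−6.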
# CHO [3] = assay: Agonist activity at rat KCNQ3 A278T mutant expressed in CHO cells assessed as amplitude change of outward current at 10 uM by patch clamp method; assay type: cell-based; conditions: filed as agonist; outline: as §1
# Cytochrome P450 1A2 = Cytochrome P450 1A2 (Homo sapiens, UniProt P05177); assay: Time dependent inhibition of human liver microsome CYP1A2 preincubated for 0.5 hrs in presence of NADPH followed by substrate addition by LC-MS/MS method; assay type: ADME, microsomes
# Sequence of Cytochrome P450 1A2 (P05177 whole entry): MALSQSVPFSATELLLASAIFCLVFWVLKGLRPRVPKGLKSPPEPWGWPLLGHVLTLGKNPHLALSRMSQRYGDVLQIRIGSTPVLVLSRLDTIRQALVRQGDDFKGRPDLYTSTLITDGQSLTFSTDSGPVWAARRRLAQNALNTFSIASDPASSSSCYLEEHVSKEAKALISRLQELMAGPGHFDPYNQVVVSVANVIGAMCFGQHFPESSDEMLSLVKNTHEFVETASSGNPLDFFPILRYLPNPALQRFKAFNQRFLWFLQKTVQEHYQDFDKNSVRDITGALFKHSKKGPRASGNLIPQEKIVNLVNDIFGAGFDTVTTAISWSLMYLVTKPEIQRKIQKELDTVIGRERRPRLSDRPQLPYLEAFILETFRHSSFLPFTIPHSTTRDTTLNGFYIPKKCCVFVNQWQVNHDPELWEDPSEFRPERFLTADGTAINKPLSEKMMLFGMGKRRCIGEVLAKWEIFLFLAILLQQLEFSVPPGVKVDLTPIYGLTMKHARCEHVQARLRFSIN
# Outline: (§2)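 Human liver microsomes preincubated 0.5 h with 0.10–50 μM test compound, with or without NADPH, then CYP-specific probe substrate added and incubation continued. Metabolite measured by LC-MS/MS; % activity remaining relative to no-compound control; IC50 fitted by Probit model. For CYP3A4, midazolam 1′-hydroxylation and testosterone 6β-hydroxylation were read separately.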
# [4] = Half life in Kunming mouse plasma at 5 mg/kg, po measured upto 24 hrs by LC-MS/MS method; assay type: ADME, organism-based
# Outline: (§3)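 Male KM mice (18−24 g) fasted 12 h before and 2 h after dosing, given 5 mg/kg orally in 5% DMSO/5% Tween 80/90% normal saline (n = 3 per time point). Aortic blood taken at 0.25–24 h and whole brain collected. Acetonitrile extraction with internal standard, then LC−MS/MS. Bioavailability calculated against the 2 mg/kg i.v. arm.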
# [5] = Drug concentration in Kunming mouse brain at 5 mg/kg; assay type: ADME, organism-based; conditions: in vivo, read-out: Ct; outline: as §3
# [6] = AUC(0 to t) in Sprague-Dawley rat brain at 6 mg/kg, po measured upto 24 hrs by LC-MS/MS method; assay type: ADME, organism-based; set-up: dose 6 mg/kg, time < 24 hrs, route po
# Outline: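 Separate experiment in male SD rats given 6 mg/kg orally; blood and brain concentrations measured concurrently. Samples extracted with acetonitrile (brain homogenized in 10 volumes acetonitrile and sonicated) and analysed by LC−MS/MS; AUC0−t by trapezoidal method.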
# Cytochrome P450 2C8 [7] = target: T2, Cytochrome P450 2C8 (Homo sapiens, UniProt P10632); assay: Time dependent inhibition of human liver microsome CYP2C8 preincubated for 0.5 hrs in absence of NADPH followed by substrate addition by LC-MS/MS method; assay type: ADME, microsomes; outline: as §2
# T2 sequence (P10632 whole entry): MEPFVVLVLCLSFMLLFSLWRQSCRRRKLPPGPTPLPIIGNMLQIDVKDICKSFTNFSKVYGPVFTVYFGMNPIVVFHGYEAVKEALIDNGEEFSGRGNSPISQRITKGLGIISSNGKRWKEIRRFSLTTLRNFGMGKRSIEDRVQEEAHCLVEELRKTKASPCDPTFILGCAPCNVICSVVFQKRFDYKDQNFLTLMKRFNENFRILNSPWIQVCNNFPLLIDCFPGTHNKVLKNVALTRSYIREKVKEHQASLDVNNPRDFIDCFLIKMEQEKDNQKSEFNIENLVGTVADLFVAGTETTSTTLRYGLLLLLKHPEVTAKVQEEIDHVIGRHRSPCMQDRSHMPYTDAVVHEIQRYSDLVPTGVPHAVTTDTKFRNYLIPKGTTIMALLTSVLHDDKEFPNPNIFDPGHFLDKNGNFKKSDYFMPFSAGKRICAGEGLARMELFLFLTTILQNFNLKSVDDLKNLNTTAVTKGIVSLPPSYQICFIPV
# [8] = Metabolic stability in monkey liver microsomes assessed as half life; assay type: ADME, Macaca mulatta, Microsome; conditions: rhesus monkey
# CHO [9] = assay: Agonist activity at rat KCNQ3 A278T mutant expressed in CHO cells assessed as amplitude change of outward current at 0.1 uM by patch clamp method; assay type: cell-based; conditions: filed as agonist; outline: as §1
# [10] = Tmax in Kunming mouse plasma at 5 mg/kg, po measured upto 24 hrs by LC-MS/MS method; assay type: ADME, organism-based
# Outline: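 Male KM mice (18–24 g), fasted 12 h before and 2 h after dosing, n = 3 per time point. Oral dose in 5% DMSO/5% Tween 80/90% saline; i.v. dose is that formulation diluted in saline with 1% Tween 80. Blood sampled 0.25–24 h after oral dosing, 0.083–24 h after i.v.; whole brain taken after oral dosing. Acetonitrile extraction with internal standard, LC-MS/MS.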
# Cytochrome P450 2B6 = Cytochrome P450 2B6 (Homo sapiens, UniProt P20813); assay: Time dependent inhibition of human liver microsome CYP2B6 preincubated for 0.5 hrs in absence of NADPH followed by substrate addition by LC-MS/MS method; assay type: ADME, microsomes; outline: as §2
# Sequence of Cytochrome P450 2B6 (P20813 whole entry): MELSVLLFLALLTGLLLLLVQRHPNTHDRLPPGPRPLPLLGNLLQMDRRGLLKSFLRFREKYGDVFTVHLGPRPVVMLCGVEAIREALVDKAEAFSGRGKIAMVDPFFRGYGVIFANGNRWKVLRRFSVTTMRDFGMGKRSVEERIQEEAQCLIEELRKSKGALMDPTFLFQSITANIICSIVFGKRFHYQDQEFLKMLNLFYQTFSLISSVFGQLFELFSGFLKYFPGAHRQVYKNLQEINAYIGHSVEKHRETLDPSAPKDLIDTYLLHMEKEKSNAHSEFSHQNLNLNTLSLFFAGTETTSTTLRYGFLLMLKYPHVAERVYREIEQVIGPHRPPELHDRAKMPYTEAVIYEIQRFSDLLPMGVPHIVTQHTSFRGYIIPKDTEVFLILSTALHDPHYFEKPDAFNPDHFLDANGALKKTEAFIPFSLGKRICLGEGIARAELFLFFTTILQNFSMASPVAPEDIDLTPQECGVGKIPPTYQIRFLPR
# Cytochrome P450 2C8 [11] = target: T2, Cytochrome P450 2C8; assay: Time dependent inhibition of human liver microsome CYP2C8 preincubated for 0.5 hrs in presence of NADPH followed by substrate addition by LC-MS/MS method; assay type: ADME, microsomes; outline: as §2
# [12] = Metabolic stability in dog liver microsomes assessed as intrinsic clearance; assay type: ADME, Canis lupus familiaris, Microsome; conditions: read-out: CLH
# Cytochrome P450 2C9 = Cytochrome P450 2C9 (Homo sapiens, UniProt P11712); assay: Time dependent inhibition of human liver microsome CYP2C9 preincubated for 0.5 hrs in presence or absence of NADPH followed by substrate addition by LC-MS/MS method; assay type: ADME, microsomes; outline: as §2
# Sequence of Cytochrome P450 2C9 (P11712 whole entry): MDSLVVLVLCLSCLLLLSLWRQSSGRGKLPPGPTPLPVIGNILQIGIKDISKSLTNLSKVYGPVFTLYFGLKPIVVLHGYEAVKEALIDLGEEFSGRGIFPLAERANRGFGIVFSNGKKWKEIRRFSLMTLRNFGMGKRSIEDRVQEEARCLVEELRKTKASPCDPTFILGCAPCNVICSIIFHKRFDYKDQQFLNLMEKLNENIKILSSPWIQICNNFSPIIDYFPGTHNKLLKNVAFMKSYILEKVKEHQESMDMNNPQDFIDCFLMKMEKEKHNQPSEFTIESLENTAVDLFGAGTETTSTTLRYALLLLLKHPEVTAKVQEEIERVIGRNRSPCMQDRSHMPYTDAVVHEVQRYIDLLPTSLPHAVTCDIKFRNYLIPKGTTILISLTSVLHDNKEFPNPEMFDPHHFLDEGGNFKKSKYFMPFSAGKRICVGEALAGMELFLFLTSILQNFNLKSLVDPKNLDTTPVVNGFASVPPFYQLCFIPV
# Cytochrome P450 3A4 = Cytochrome P450 3A4 (Homo sapiens, UniProt P08684); assay: Time dependent inhibition of human liver microsome CYP3A4 preincubated for 0.5 hrs in presence or absence of NADPH followed by testosterone addition by LC-MS/MS method; assay type: ADME, microsomes; outline: as §2
# Sequence of Cytochrome P450 3A4 (P08684 whole entry): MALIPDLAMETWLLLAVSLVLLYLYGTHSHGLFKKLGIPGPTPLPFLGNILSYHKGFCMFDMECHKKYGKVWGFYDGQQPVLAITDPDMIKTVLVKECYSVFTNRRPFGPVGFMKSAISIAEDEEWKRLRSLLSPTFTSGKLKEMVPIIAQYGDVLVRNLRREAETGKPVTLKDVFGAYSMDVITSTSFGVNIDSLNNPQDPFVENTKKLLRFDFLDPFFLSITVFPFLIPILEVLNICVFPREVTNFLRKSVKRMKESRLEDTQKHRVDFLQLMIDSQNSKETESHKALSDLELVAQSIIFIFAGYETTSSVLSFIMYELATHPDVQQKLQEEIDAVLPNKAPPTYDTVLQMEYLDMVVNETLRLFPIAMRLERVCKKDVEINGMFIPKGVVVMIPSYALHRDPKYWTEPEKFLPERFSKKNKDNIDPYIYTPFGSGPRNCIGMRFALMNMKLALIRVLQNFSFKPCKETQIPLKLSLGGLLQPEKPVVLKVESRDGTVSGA
# CYP2C19 = CYP2C19 (Homo sapiens, UniProt P33261); assay: Ratio of IC50 for human liver microsome CYP2C19 in absence of NADPH to IC50 for human liver microsome CYP2C19 in presence of NADPH; conditions: liver microsomes, read-out: Ratio IC50
# Sequence of CYP2C19 (P33261 whole entry): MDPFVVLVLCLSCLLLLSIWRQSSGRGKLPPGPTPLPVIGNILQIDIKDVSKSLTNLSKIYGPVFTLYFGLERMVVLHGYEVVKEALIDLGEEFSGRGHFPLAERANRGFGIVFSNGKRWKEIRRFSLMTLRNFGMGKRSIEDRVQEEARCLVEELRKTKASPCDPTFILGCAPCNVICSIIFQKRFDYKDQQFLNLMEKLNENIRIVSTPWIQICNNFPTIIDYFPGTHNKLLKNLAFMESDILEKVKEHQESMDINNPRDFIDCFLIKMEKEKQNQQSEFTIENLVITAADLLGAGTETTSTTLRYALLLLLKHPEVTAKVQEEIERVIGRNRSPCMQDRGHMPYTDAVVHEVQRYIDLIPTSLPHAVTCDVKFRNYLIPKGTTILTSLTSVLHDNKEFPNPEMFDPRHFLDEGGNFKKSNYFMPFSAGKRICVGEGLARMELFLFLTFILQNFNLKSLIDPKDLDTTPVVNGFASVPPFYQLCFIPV
Structure (SMILES),Activity [1],Activity [2],Activity (CHO [3]),IC50 (Cytochrome P450 1A2),half-life [4],concentration [5],AUC(0-t) at 24 h [6],IC50 (Cytochrome P450 2C8 [7]),half-life [8],Activity (CHO [9]),Tmax [10],IC50 (Cytochrome P450 2B6),IC50 (Cytochrome P450 2C8 [11]),CLint scaled [12],IC50 (Cytochrome P450 2C9),IC50 (Cytochrome P450 3A4),IC50 shift (CYP2C19)
CCOC(=O)Nc1ccc(NCc2ccc(F)cc2)cc1N [EZOGABINE],62.5%,-34.1 mV,2.46,–,–,–,–,–,–,–,–,–,–,–,–,–,–
C#CCN(Cc1ccc(F)cc1)c1cc(C)c(NC(=O)OC)c(C)c1,–,–,–,2.53 µM,117 min,120 nM,1520 ng·h/mL,225 µM,18.1 min,2.1,15 min,141 µM,35.2 µM,97.2 mL/min/kg,> 50 µM,> 50 µM,< 1.5
